According to ChEMBL document CHEMBL1146946, “Synthesis of novel benzofuran isoxazolines as protein tyrosine phosphatase 1B inhibitors” (Bioorg Med Chem Lett, 2006):

How the values were obtained:
[1] = biological target: T1, Tyrosine-protein phosphatase non-receptor type 1 (Homo sapiens) (UniProt P18031); assay: Inhibition of PTP1B at 100 uM
T1 sequence (whole entry): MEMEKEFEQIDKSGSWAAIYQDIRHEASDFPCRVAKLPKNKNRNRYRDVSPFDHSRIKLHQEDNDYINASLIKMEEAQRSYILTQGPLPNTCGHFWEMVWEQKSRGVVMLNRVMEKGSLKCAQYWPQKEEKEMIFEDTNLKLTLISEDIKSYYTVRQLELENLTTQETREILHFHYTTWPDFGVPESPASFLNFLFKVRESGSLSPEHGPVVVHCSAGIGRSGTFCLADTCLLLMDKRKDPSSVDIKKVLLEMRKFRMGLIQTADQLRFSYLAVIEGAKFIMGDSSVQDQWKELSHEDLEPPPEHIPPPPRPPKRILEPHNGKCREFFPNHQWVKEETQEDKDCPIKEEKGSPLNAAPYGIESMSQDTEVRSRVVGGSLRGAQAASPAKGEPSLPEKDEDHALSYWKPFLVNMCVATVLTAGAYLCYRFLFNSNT
Summary of the method: (§1)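 Test compound preincubated 10 min with enzyme in the reaction system before residual phosphatase activity was read. Substrate was 10 mM p-nitrophenylphosphate in 50 mM HEPES pH 7.0 with 1 mM each of EDTA and DTT. The reaction was stopped with 0.1 N NaOH and absorbance read at 410 nm. No-enzyme blanks run in parallel corrected for non-enzymic hydrolysis.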

[2] = biological target: T2, Tyrosine-protein phosphatase non-receptor type 1 (Homo sapiens, UniProt P18031); assay: Inhibition of PTP1B; summary of the method: as §1
T2 sequence (P18031 whole entry): T1 sequence (whole entry)

[3] = tested on: Rattus norvegicus; assay: Antihyperglycemic activity in Streptozotocin-induced diabetic rat at 100 mg/kg; format: functional

Row | SMILES | inhibition [1] | IC50 [2] | Ki [2] | inhibition in vivo at 100 mg/kg [3]
1 | COc1c(C2=NOC(n3ccnc3)C2)ccc2occc12 (stereo unspecified) | 14.9% |  |  | 
2 | COc1c(C2=NOC(c3ccccn3)C2)cc(OC)c2occc12 (stereo unspecified) | 18.4% |  |  | 
3 | COC(=O)C1C(c2ccc3occc3c2OC)=NOC1c1ccccc1 (stereo unspecified) | 18.5% | 199 µM | 72.5 µM | 
4 | COc1c(-c2ccccc2)oc2c(ccc3occc32)c1=O [KARANJIN] | 15.8% |  |  | 35%

Further lines, with some results ahead:

Row | inhibition [1] | IC50 [2] | Ki [2] | SMILES | inhibition in vivo at 100 mg/kg [3]
5 | 80.4% | 76 µM | 30 µM | COc1c(C2=NOC(c3ccccc3)C2)cc(OC)c2occc12 (stereo unspecified) | 
6 | 79.6% | 81 µM | 32 µM | COc1ccc(C2CC(c3cc(OC)c4occc4c3OC)=NO2)cc1 (stereo unspecified) | 
7 | 17.4% |  |  | COc1c(C2=NOC(c3ccccn3)C2)ccc2occc12 (stereo unspecified) | 
8 | 49.1% | 150 µM | 27.5 µM | COc1ccc(C2CC(c3ccc4occc4c3OC)=NO2)cc1 (stereo unspecified) | 
9 | 22.5% | 227 µM | 45 µM | COc1c(C2=NOC(c3ccccc3)C2)ccc2occc12 (stereo unspecified) | 
10 | 14.7% |  |  | COc1c(C2=NOC(c3ccncc3)C2)ccc2occc12 (stereo unspecified) | 
